{"source": "ChEMBL document CHEMBL3797028", "about": "“Novel S1P1 receptor agonists - Part 4: Alkylaminomethyl substituted aryl head groups” (Eur J Med Chem, 2016)", "key": {"[1]": {"target": "T1, Sphingosine 1-phosphate receptor 4 (Homo sapiens, UniProt O95977)", "T1 sequence (O95977 whole entry)": "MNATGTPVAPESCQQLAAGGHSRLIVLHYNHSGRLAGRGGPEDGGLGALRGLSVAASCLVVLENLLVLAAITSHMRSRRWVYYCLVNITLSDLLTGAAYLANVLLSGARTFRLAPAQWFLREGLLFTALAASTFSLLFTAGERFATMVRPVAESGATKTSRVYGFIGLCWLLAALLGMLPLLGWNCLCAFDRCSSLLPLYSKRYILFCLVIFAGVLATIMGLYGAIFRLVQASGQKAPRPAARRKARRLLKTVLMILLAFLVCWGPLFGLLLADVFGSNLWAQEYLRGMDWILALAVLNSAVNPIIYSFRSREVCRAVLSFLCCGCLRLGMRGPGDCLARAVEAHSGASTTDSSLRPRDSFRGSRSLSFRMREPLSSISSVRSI", "experiment": "Agonist activity at S1PR4 (unknown origin)"}, "Rattus norvegicus [2]": {"species_on_record": "Rattus norvegicus", "experiment": "Intrinsic clearance in rat liver microsomes scaled to body weight", "settings": "in vitro"}, "Rattus norvegicus [3]": {"tested_on": "Rattus norvegicus", "experiment": "Change in circulating lymphocyte count in Wistar rat at 10 mg/kg administered as single dose through oral gavage after 24 hrs relative to control", "assay_type": "functional", "how_it_was_run": "(§1)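 Male Wistar rats (RccHan:WIST; n = 6) were given a single oral gavage dose of compound in DMSO plus 7.5% succinylated gelatine (final 5% DMSO). Blood lymphocytes were counted just before dosing and at later timepoints. Percent change was calculated per animal relative to the pre-dose value and compared with a vehicle-treated group, reported as the mean. A ±15% change was treated as baseline, and a reduction of about 60% or more as maximal.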"}, "[4]": {"experiment": "Plasma concentration in Wistar rat at 1 mg/kg administered as single dose through oral gavage after 6 hrs by LC-MS/MS analysis", "assay_type": "ADME, organism-based", "how_it_was_run": "(§2)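 Single oral gavage dose to male Wistar rats in DMSO/7.5% succinylated gelatine (final 5% DMSO). Blood was drawn into EDTA at the lymphocyte-count timepoints. Plasma was prepared at 3000 g for 10 min at 4 °C and analysed by LC-MS/MS after protein precipitation.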"}, "[5]": {"experiment": "Total brain concentration in Wistar rat at 10 mg/kg administered as single dose through oral gavage after 2 hrs by LC-MS/MS analysis", "assay_type": "ADME, organism-based", "settings": "read-out: Drug uptake", "how_it_was_run": "(§3)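 Male Wistar rats (n = 2 per timepoint) were dosed orally at 10 mg/kg. At 2, 6 and 24 h they were anaesthetised with 5% isoflurane and sacrificed, and blood was taken for plasma. The brain was perfused via the carotid with 10 mL 0.9% NaCl, removed, and homogenised in an equal volume of ice-cold 0.1 M Na-phosphate pH 7.4. Samples were assayed by LC-MS/MS against blank-brain calibration. Brain/plasma ratio was calculated from these values, reported as the mean of 2.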"}, "[6]": {"target": "Sphingosine 1-phosphate receptor 3 (Homo sapiens, UniProt Q99500)", "sequence (Q99500 whole entry)": "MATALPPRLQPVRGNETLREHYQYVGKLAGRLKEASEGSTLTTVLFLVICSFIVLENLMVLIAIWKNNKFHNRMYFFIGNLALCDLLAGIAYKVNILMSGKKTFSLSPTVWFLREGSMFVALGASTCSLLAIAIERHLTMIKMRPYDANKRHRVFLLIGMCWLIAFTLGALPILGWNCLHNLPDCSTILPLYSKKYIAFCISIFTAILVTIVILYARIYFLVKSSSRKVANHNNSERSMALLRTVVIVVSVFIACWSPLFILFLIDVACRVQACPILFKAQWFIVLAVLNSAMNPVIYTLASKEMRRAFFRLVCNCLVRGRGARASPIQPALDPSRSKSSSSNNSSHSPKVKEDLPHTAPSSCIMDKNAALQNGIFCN", "experiment": "Agonist activity at human recombinant S1PR3 expressed in CHO cell membranes assessed as [35S]GTPgammaS binding preincubated for 30 mins followed by [35S]GTPgammaS addition measured after 1 hr by topcount analysis", "assay_type": "functional", "how_it_was_run": "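Membranes from CHO cells expressing recombinant human S1P1 or S1P3 were used. Buffer was 20 mM Hepes pH 7.4, 100 mM NaCl, 5 mM MgCl2, 0.1% fatty-acid-free BSA, 2.5% DMSO and 50 pM 35S-GTPgammaS. GDP was […] for S1P3. Compound was preincubated 30 min at rt, then incubated 1 h at rt with 35S-GTPgammaS. Bound label was collected by filtration and counted. Specific binding was taken against 10 uM S1P. EC50 was the 50%-of-specific-binding concentration, reported as the geometric mean of at least three independent duplicate runs.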"}, "[7]": {"experiment": "Fraction unbound in Wistar rat plasma incubated for 6 hrs by LC-MS/MS based equilibrium dialysis method", "assay_type": "ADME, cell-free", "how_it_was_run": "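Rapid equilibrium dialysis was run on a shaker for 6 h at 37 °C. The donor side held rat plasma (pH 7.2–7.6) or 1 mg/mL rat liver microsomes in phosphate buffer pH 7.4. The receiver side held phosphate buffer pH 7.4. Both sides were measured by LC-MS/MS to give free fraction and recovery.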"}, "Rattus norvegicus [8]": {"tested_on": "Rattus norvegicus", "experiment": "Change in circulating lymphocyte count in Wistar rat at 1 mg/kg administered as single dose through oral gavage after 24 hrs relative to control", "assay_type": "functional", "how_it_was_run": "as §1"}, "[9]": {"experiment": "Plasma concentration in Wistar rat at 1 mg/kg administered as single dose through oral gavage after 24 hrs by LC-MS/MS analysis", "assay_type": "ADME, organism-based", "how_it_was_run": "as §2"}, "[10]": {"experiment": "Total plasma concentration in Wistar rat at 10 mg/kg administered as single dose through oral gavage after 24 hrs by LC-MS/MS analysis", "assay_type": "ADME, organism-based", "how_it_was_run": "as §3"}, "[11]": {"experiment": "Selectivity ratio of EC50 for human recombinant S1PR3 expressed in CHO cell membranes to EC50 for human recombinant S1PR1 expressed in CHO cell membranes", "assay_type": "cell-based", "how_it_was_run": "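Compound and membranes are pre-incubated 30 min at rt, then incubated 1 h at rt, filtered and counted. EC50 is the concentration giving 50% of S1P-defined specific binding, as the geometric mean of ≥3 independent duplicate runs. Ratio = EC50 S1PR3/EC50 S1PR1.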"}, "[12]": {"experiment": "Plasma concentration in Wistar rat at 1 mg/kg administered as single dose through oral gavage after 3 hrs by LC-MS/MS analysis", "assay_type": "ADME, organism-based", "how_it_was_run": "as §2"}, "[13]": {"target": "Sphingosine 1-phosphate receptor 1 (Homo sapiens, UniProt P21453)", "sequence (P21453 whole entry)": "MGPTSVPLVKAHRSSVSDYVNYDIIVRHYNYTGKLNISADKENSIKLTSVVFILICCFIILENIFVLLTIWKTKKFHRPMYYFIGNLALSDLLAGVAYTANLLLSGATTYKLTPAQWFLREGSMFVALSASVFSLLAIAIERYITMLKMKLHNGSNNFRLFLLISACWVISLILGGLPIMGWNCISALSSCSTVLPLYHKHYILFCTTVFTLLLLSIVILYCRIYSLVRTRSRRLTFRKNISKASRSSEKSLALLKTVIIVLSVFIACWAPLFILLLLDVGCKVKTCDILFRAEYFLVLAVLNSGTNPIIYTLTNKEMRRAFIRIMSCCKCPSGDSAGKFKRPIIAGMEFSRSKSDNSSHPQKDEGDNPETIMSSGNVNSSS", "experiment": "Agonist activity at human recombinant S1PR1 expressed in CHO cell membranes assessed as [35S]GTPgammaS binding preincubated for 30 mins followed by [35S]GTPgammaS addition measured after 1 hr by topcount analysis"}, "[14]": {"experiment": "Apparent intrinsic clearance in Wistar rat liver microsomes at 1 uM after 2.5 to 15 mins by LC-MS/MS analysis in presence of NADPH", "assay_type": "ADME", "settings": "read-out: CLH(app)", "how_it_was_run": "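Compound at 1 uM starting concentration was depleted by 0.5 mg/mL rat liver microsomes in 100 mM sodium phosphate pH 7.4 at 37 °C, with shaking under air. Reactions were started with an NADPH-regenerating system. Samples were taken at 0, 2.5, 5, 10 and 15 min, quenched in ice-cold methanol and analysed by LC-MS/MS. CLint,app came from first-order decay fitting.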"}, "Rattus norvegicus [15]": {"tested_on": "Rattus norvegicus", "experiment": "Change in circulating lymphocyte count in Wistar rat at 3 mg/kg administered as single dose through oral gavage after 6 hrs relative to control", "assay_type": "functional", "how_it_was_run": "as §1"}, "[16]": {"experiment": "Plasma concentration in Wistar rat at 10 mg/kg administered as single dose through oral gavage after 6 hrs by LC-MS/MS analysis", "assay_type": "ADME, organism-based", "how_it_was_run": "as §2"}, "Rattus norvegicus [17]": {"tested_on": "Rattus norvegicus", "experiment": "Reduction in circulating lymphocyte count in po dosed Wistar rat administered through gavage after 3 to 96 hrs", "assay_type": "functional, organism-based", "how_it_was_run": "as §1"}, "[18]": {"experiment": "Apparent oral clearance in Wistar rat plasma at 1 to 10 mg/kg administered through gavage by LC-MS/MS analysis", "assay_type": "ADME, organism-based", "how_it_was_run": "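Male Wistar rats received a single oral gavage dose of compound dissolved in DMSO and added to 7.5% succinylated gelatine in water (final 5% DMSO). EDTA plasma was spun at 3000 g for 10 min at 4 °C and analysed by LC-MS/MS after protein precipitation. Oral clearance was estimated from the plasma concentration–time data. In vivo intrinsic clearance used the well-stirred liver model, assuming complete absorption.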"}, "[19]": {"experiment": "Total plasma concentration in Wistar rat at 10 mg/kg administered as single dose through oral gavage after 2 hrs by LC-MS/MS analysis", "assay_type": "ADME, organism-based", "how_it_was_run": "as §3"}, "[20]": {"experiment": "Plasma concentration in Wistar rat at 10 mg/kg administered as single dose through oral gavage after 3 hrs by LC-MS/MS analysis", "assay_type": "ADME, organism-based", "how_it_was_run": "as §2"}}, "data": [{"smiles": "CCc1cc(-c2noc(-c3cc(C)c(CN(C)CC(C)C)s3)n2)cc(C)c1OC[C@@H](O)CNC(=O)CO", "values": [{"measurement": "EC50", "setting": "[1]", "result": "> 1000", "unit": "nM"}, {"measurement": "CL", "setting": "Rattus norvegicus [2]", "result": 25200, "unit": "mL/min/kg"}, {"measurement": "Activity", "setting": "Rattus norvegicus [3]", "result": -70, "unit": "%"}, {"measurement": "concentration at 6 h", "setting": "[4]", "result": 49, "unit": "ng/mL"}, {"measurement": "concentration at 2 h", "setting": "[5]", "result": 522, "unit": "ng/g"}, {"measurement": "EC50", "setting": "[6]", "result": 145, "unit": "nM"}, {"measurement": "fraction unbound at 6 h", "setting": "[7]", "result": "< 0.001"}, {"measurement": "Activity", "setting": "Rattus norvegicus [8]", "result": 4, "unit": "%"}, {"measurement": "concentration at 24 h", "setting": "[9]", "result": 5.2, "unit": "ng/mL"}, {"measurement": "concentration at 24 h", "setting": "[10]", "result": 66.5, "unit": "ng/mL"}, {"measurement": "Ratio EC50", "setting": "[11]", "result": 290}, {"measurement": "concentration at 3 h", "setting": "[12]", "result": 67, "unit": "ng/mL"}, {"measurement": "EC50", "setting": "[13]", "result": 0.5, "unit": "nM"}, {"measurement": "microsomal CLint at 1 µM", "setting": "[14]", "result": 28, "unit": "µL/min/mg"}, {"measurement": "Activity", "setting": "Rattus norvegicus [15]", "result": -70, "unit": "%"}, {"measurement": "concentration at 6 h", "setting": "[16]", "result": 540, "unit": "ng/mL"}, {"measurement": "Activity", "setting": "Rattus norvegicus [17]", "result": "Dose-dependent effect"}, {"measurement": "CL/F", "setting": "[18]", "result": 19, "unit": "mL/min/kg"}, {"measurement": "concentration at 2 h", "setting": "[19]", "result": 783, "unit": "ng/mL"}, {"measurement": "concentration at 3 h", "setting": "[20]", "result": 722, "unit": "ng/mL"}]}]}
